In the library only some 0.99% were active in any assay of this set; here they are far more common.
Ins promoter up: insulin promoter activators in MIN6 cells, imaging, high-content screening, mouse beta cells. MIN6 insulin promoter-GFP reporter; stronger effect = higher value. z-score at 5 µM. hit rate 0.3% among 190,000. AID 1625, 2009;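 active = z-score above 3 at 5 µM with at least 500 cells counted in the well; inconclusive = wells under 500 cells, flagged as cytotoxic or low count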
DDE Tn6 FP inh: inhibitors of Tn6 peptide binding to fibrin DD(E), primary screen, biochemical, fluorescence polarization, human fibrin, Tn6 probe; Fibrin DD(E) TRITC-Tn6 fluorescence polarization displacement; inhibition, % at 8.3 µM; hit rate 0.21% among 370,000;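 active = inhibition above a per-campaign cutoff: mean of compounds within control limits plus 3 SD, cut at about 15% in these data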
ABCG2 inh: ABCG2 efflux pump inhibitors, primary screen, multiplex with ABCB1, IgMXP3 cells, flow cytometry | JC-1 efflux | hit rate 0.1% among 190,000 | Broad substrate specificity ATP-binding cassette transporter ABCG2 (Homo sapiens), Q9UNQ0 | inhibition, % at 6.6 µM;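 active = inhibition above 80%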
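Test system: IgMXP3 (ABCG2) plus far-red-tagged CCRF-Adr (ABCB1) cells / Amount: 3 million cells/mL in well / Reagent: JC-1 transporter substrate / Timing: 10 min compound exposure, 25 °C / Signal: flow cytometry, 530 nm JC-1 signal / Read-out: percent efflux inhibition, scaled nicardipine 100% to DMSO 0% / Benchmarks: nicardipine as high control, DMSO as low control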
Tn7 DDE FP: inhibitors of Tn7 peptide binding to fibrin DD(E), primary screen, biochemical, fluorescence polarization, human fibrin, Tn7 probe; FP displacement of FITC-Tn7 peptide from fibrin DD(E); 0% = median of compound wells per plate; inhibition, % at 8.3 µM; AID 720508, 2013; hit rate 0.13% among 370,000; Fibrinogen beta chain (Homo sapiens), P02675;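 active = inhibition above the mean of compounds falling within the control limits plus 3 SD of them, cut at about 14% in these data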
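Test system – human fibrin DD(E) · Times – 10 min preincubation, 3 h with tracer, room temperature · Detection – fluorescence polarization of the labelled Tn7 tracer · Measure – percent inhibition normalized to high-control wells · Benchmarks – high control wells with 10 µM unlabelled Aha-Tn7 peptide (full inhibition) · Repeats – singlicate testing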
GRK2 aptamer HTS: compounds blocking aptamer binding on GRK2 – biochemical, human GRK2, bead flow cytometry, HTS, primary screen; Beta-adrenergic receptor kinase 1 (Homo sapiens), P25098; AID 488847, 2010; hit rate 0.59% among 330,000; FAM-aptamer displacement from GRK2; inhibition of aptamer binding, % at 10 µM;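 active = inhibition of aptamer binding above 40%, roughly 3 SD of noise, on plates passing a quality check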;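 note: median bead fluorescence of bound FAM aptamer so fluorescent compounds give negative values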
ABCB1 inh: ABCB1 efflux pump inhibitors, primary screen, cell-based, multiplex, flow cytometry, ABCG2 counter-screen; ATP-dependent translocase ABCB1 (Homo sapiens), P08183; CCRF-Adr cells, JC-1 efflux; inhibition, % at 6.6 µM; hit rate 0.067% among 190,000; AID 1326, 2008; in the data active = inhibition above about 40%;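 note: higher value means more JC-1 retained so stronger ABCB1 efflux block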
GRK2 inh confirm: GRK2 aptamer-displacing inhibitors, retest, confirmation, biochemical, cherry pick 1, bead flow cytometry | aptamer displacement, % at 10 µM | bead-bound GRK2, FAM-aptamer displacement | AID 504451, 2011 | hit rate 4% among 2,000 | shares compounds with GRK2 aptamer HTS;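 active = aptamer displacement above 40%, near three times the noise of non-fluorescent compounds, on plates passing quality checks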;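 note: negative values mostly reflect intrinsic compound fluorescence rather than true enhancement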
Aptamer quench SP: quenches fluorescent RNA aptamer, GRK2 hit artifact; shares compounds with GRK2 aptamer HTS; Carboxyfluorescein RNA aptamer on beads, flow cytometry quenching; stronger effect = lower value; fluorescence response (% of DMSO), % at 10 µM; 2,000 tested, under 10 active;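 active = compounds that quench the bead-bound fluorescent RNA probe, cutting fluorescence to under half of the solvent control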;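 note: counterscreen run without GRK2 so only probe quenching by compound is measured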
GRK2 CP2: GRK2 aptamer-displacing inhibitors, hit retest, confirmation, biochemical, cherry pick 2, bead flow cytometry | shares compounds with GRK2 aptamer HTS | bead-bound GRK2, FAM-aptamer displacement | inhibition of aptamer binding, % at 10 µM | 360 tested, under 10 active | AID 504782, 2011;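 active = inhibition of aptamer binding above 40%, about triple the noise seen with nonglowing compounds, on plates passing quality control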;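 note: negative values mostly come from compounds that fluoresce themselves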
FAM quench SP: counter-screen for GRK2 binding hits: quenchers of fluorescent RNA aptamer. shares compounds with GRK2 aptamer HTS. carboxyfluorescein RNA aptamer beads, flow cytometry quenching; stronger effect = lower value. fluorescence response vs DMSO, % at 10 µM. 360 tested, under 10 active. AID 588494;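 active = response vs DMSO under 50%, meaning signal dropped by over half, treated as fluorescence quencher; inconclusive = no clear call, values can overlap the other calls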;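 note: labelled aptamer on streptavidin beads without GRK2 as a quench counter-screen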
Hits are given with their value; . = inactive; ? = inconclusive; / = not tested or not shown.

SMILES	Ins promoter up	DDE Tn6 FP inh	ABCG2 inh	Tn7 DDE FP	GRK2 aptamer HTS	ABCB1 inh	GRK2 inh confirm	Aptamer quench SP	others
Cc1cnnn1-c1ccc(C(=O)CCl)cc1	.	.	.	.	56.0	.	.	.
CCOCCCNC(=O)C1(O)c2cc(Br)ccc2NC(=O)N1c1ccc(OCC)cc1 (centres undefined)	/	.	/	.	61	/	.	.
O=C(CSc1nnc(-c2cccs2)n1Cc1ccco1)Nc1ccc(OCc2ccccc2)cc1	/	.	/	.	/	/	/	/
COc1ccc(C(=O)NCC2CCN(C(=O)C(=O)c3cccs3)CC2)cc1	/	.	/	.	/	/	/	/
CCCc1c(C(=O)N/N=C(\C)c2ccccn2)nnn1-c1nonc1N	/	.	/	.	/	/	/	/
Cc1ccc(NC(=O)C2CCN(S(=O)(=O)c3cnc[nH]3)CC2)cc1C	.	.	.	.	.	.	/	/
Cn1cccc1CC(=O)NN=Cc1cccc(F)c1	/	.	/	.	/	/	/	/
Cc1ccc(C)c(NC(=O)CSc2nnc(CNC(=O)c3ccco3)n2C)c1	/	.	/	.	.	/	/	/
Cc1cc(C)c2c(c1)NC(C(=O)O)C1CC=CC21 (centres undefined)	/	.	/	.	93	/	.	.
O=C(Nc1cccc(O)c1)c1cc(-c2cccs2)on1	/	.	/	.	.	/	/	/
O=C(Nc1ccccc1N1CCCC1)c1ccccc1Cl	/	.	/	.	.	/	/	/
c1ccc(-c2nn(-c3ccccc3)[n+](-c3ccccc3)n2)cc1	/	.	/	.	/	/	/	/
O=[N+]([O-])c1ccc(Cl)c(/C=N/N2CCN(Cc3ccc(Cl)cc3)CC2)c1	.	.	.	.	.	.	/	/
Cc1ccc(F)cc1NC(=O)CSc1nnc(CNC(=O)c2ccco2)n1C	/	.	/	.	70.0	/	.	.
CCCc1c(C(=O)N/N=C(\C)CCc2ccccc2)nnn1-c1nonc1N	/	.	/	.	70	/	.	.
Cc1ccc(C2C3=C(CCCC3=O)Nc3nc(SCC(=O)NCc4ccco4)[nH]c(=O)c32)cc1 (centres undefined)	.	.	.	.	.	.	/	/	GRK2 CP2=.;FAM quench SP=.
COc1cccc(NC(=O)C(OC(=O)c2ccccc2NS(=O)(=O)c2cccs2)c2ccccc2)c1 (centres undefined)	.	.	.	.	100.0	.	.	.
CC(NC(=O)C1CCCN(S(=O)(=O)N2CCOCC2)C1)c1ccccc1 (centres undefined)	/	.	/	.	.	/	.	.
CCOc1ccccc1OCCCC(=O)OCC(=O)Nc1cccc(Cl)c1	.	.	.	.	81	.	.	.
C[C@H](O)[C@@H]1CN2CCc3ccc(N4CCOCC4)cc3[C@@H]2C[C@@H]1N(C)C(=S)NCCc1ccccc1	/	.	/	.	/	/	/	/
Cc1cc(C)cc(C(=O)OCCN2CCN(C3CN(Cc4cn(Cc5ccccc5F)nn4)S(=O)(=O)C3)CC2)c1 (centres undefined)	/	.	/	.	/	/	/	/
CCC1Sc2ccc(S(=O)(=O)CCC(=O)N3CCc4ccccc43)cc2NC1=O (centres undefined)	/	.	/	.	57	/	.	.	GRK2 CP2=.;FAM quench SP=.
COc1ccc(-c2cc(C(=O)Nc3cc(OC)cc(C(=O)Nc4cccc(C(F)(F)F)c4)c3)[nH]n2)cc1	.	.	/	.	.	/	.	.
Cc1c(/C=C2\SC(=Nc3cccc(C(=O)O)c3)NC2=O)c2ccccc2n1C	.	.	/	.	64	/	.	.
Cc1ccc(-c2noc(CSc3nnc(-c4ccncc4)n3-c3ccc(C)cc3)n2)cc1	/	.	.	.	99.0	.	.	.
SMILES	Ins promoter up	DDE Tn6 FP inh	ABCG2 inh	Tn7 DDE FP	GRK2 aptamer HTS	ABCB1 inh	GRK2 inh confirm	Aptamer quench SP	others
COC1C=CC=C(C)C(=O)NC2=CC(=O)C(N)=C(CC(C)CC(OC)C(O)C(C)C=C(C)C1OC(N)=O)C2=O (centres undefined)	/	.	/	.	/	/	/	/
C=CCN1C(=O)/C(=C/c2ccsc2)SC1=S	.	.	.	.	.	.	/	/
O=C(COC(=O)c1ccc(F)cc1F)Nc1cccnc1Cl	/	.	/	.	.	/	/	/
Cc1cc(N/C=C/C(=O)c2ccc(Br)cc2)no1	/	.	.	.	77.0	.	.	.
C/C(=C\C(=O)c1ccc(C)cc1)Nc1cccc(O)c1	.	.	.	.	.	.	.	.
COC(=O)c1sc2cc(C(F)(F)F)cnc2c1-c1cccnc1	.	.	.	.	.	.	/	/
COc1ccc(CC2S/C(=N/N=C/c3ccc(O)cc3)NC2=O)cc1 (centres undefined)	.	.	.	.	100.0	.	.	.
Cc1cc(NC(=O)CCCn2nc(C)c([N+](=O)[O-])c2C)no1	.	.	.	.	51.0	.	.	.
COCCN(C(=O)c1cc2c(s1)CCC2)c1c(N)n(CC(C)C)c(=O)[nH]c1=O	/	.	/	.	43	/	.	.
CNC(=O)NC(=O)COC(=O)c1n[nH]c2ccccc12	.	.	/	.	45	/	.	.
CC(=O)N/C(=C\c1ccccc1)C(=O)NCc1ccc2c(c1)OCO2	.	.	.	.	64	.	.	.
O=C(O)CCn1cc(-c2ccc(F)cc2)nc1-c1ccncc1	/	.	/	.	.	/	.	.
c1ccc2cc3[nH]c(CNc4nc(N5CCOCC5)nc5c4ncn5-c4ccsc4)nc3cc2c1	/	.	/	.	/	/	/	/
CCc1ccccc1N=Nc1c(N)[nH]n(-c2ccccc2)c1=O	/	.	/	.	/	/	/	/
C=CCn1c(SC(CCO)C(=O)NCc2ccco2)nc2sc3c(c2c1=O)CCC3 (centres undefined)	.	.	.	.	.	.	/	/	GRK2 CP2=.;FAM quench SP=.
CCOc1ccc(CNC(=O)c2cccc(NC(=O)C3=C(C)OCCS3)c2)cc1	/	.	/	.	.	/	.	.
CCOC(=O)CC(=O)CSc1ccc2nnc(-c3ccc(C)cc3)n2n1	.	.	.	.	100	.	.	.
CCOC(=O)c1n[nH]c2ccccc12	.	.	.	.	.	.	/	/
O=C(CCc1ccccc1)N[C@H]1[C@@H](OC(=O)c2cnccn2)CCC[C@@]12C(=O)N(Cc1ccccc1)c1ccccc12	/	.	/	.	/	/	/	/
